Screening data (PubChem BioAssay)
An excerpt weighted towards active compounds, which were near 2% of everything screened.
PG9 binder: binders of HIV-1 gp120 antibody PG9, primary screen, biochemical, TR-FRET | TR-FRET gp120-PG9 antibody binding | 0.43% of 360,000 active | AID 624416, 2012 | inhibition, % at 6.7 µM; in the data active means inhibition above about 8.5%
NR2E3 ag-1: NR2E3 agonists in two-hybrid cells, primary screen, cell-based, luminescence, CHO-S, Gal4-NCOR/VP16-NR2E3. Photoreceptor-specific nuclear receptor (Homo sapiens), Q9Y5X4. luciferase. inhibition of corepressor binding, % at 3.98 µM. 0.35% of 360,000 active. AID 602229, 2012;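 active means inhibition above the mean of all tested compounds plus 3 SD, cut at about 70% in these data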;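 further: 0% = DMSO with NR2E3 transfected cells and 100% = cells lacking NR2E3 construct; higher means lower luciferase signal from less NR2E3 corepressor binding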
NR1D1 modulator: modulators of Rev-erb alpha DNA binding, primary screen, biochemical, FITC-DNA, fluorescence polarization, uHTS; activity, % at 10 µM; 0.79% of 370,000 active; Rev-erbα–FITC-DNA binding, 90 min;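 active means activity above about 14%, limit read from the data; passing the limit was not always enough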;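 further: 0% = DMSO wells with 35 nM protein and 100% = DMSO wells with 750 nM protein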
Target sequence (P20393 whole entry, looked up): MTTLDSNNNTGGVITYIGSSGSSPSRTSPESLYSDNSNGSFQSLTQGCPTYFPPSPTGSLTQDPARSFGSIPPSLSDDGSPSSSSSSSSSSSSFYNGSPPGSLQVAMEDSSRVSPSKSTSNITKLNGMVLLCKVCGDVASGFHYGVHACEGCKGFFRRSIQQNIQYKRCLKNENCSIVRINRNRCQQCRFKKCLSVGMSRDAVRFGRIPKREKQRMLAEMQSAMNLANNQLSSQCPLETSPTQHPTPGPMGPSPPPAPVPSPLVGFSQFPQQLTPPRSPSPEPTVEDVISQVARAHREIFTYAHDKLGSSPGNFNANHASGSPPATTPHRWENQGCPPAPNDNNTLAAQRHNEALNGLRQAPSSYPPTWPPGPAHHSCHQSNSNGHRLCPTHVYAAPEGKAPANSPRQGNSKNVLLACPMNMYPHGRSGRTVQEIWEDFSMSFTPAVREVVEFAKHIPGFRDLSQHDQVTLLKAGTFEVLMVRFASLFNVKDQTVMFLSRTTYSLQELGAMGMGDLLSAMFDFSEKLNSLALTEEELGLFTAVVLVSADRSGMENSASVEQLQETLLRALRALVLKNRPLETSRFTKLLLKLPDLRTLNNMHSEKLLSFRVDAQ
NR2E3 ag-2: inhibitors of NR2E3-RetCOR corepressor binding, primary screen, NR2E3 agonist project, biochemical, TR-FRET, GST-NR2E3, biotin-RetCOR; Photoreceptor-specific nuclear receptor (Homo sapiens), Q9Y5X4; 1536-well; inhibition of corepressor binding, % at 4.78 µM; 0.12% of 320,000 active;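 active means percent inhibition above the cutoff of mean plus 3 SD of all tested compounds, set per screening campaign, cut at about 20% in these data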;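 further: 0% = DMSO wells and 100% = biotin wells as full block of FRET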
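Material: NR2E3–RetCOR corepressor complex / Amount: 1.35 nM GST-NR2E3 / Medium: Tris pH 7.5 / Compound: single nominal compound dose of 4.8 µM / Incubation: 5 h at 4 °C / Technique: TR-FRET, Eu(K)-anti-GST donor, streptavidin-D2 acceptor, ex 340, em 617/671 nm / Read-out basis: percent loss of FRET ratio relative to control wells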
Neddylation inh: inhibitors of cullin neddylation, primary screen, biochemical, TR-FRET, uHTS, NAE and Ubc12 | NEDD8-conjugating enzyme Ubc12 (Homo sapiens) + NEDD8-activating enzyme E1 regulatory … | calls only at 25 µM | 0.58% of 360,000 active | AID 651699, 2012; in the data active means inhibition above about 36%
NR2E3 ag conf: NR2E3 agonist confirmation in cells, cell-based, luminescence, CHO-S two-hybrid; inhibition, % at 3.98 µM; CHO-S mammalian two-hybrid NR2E3-NCOR, luciferase luminescence; 51% of 2,300 active; shares compounds with NR2E3 ag-1;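 active means average inhibition above a cutoff equal to the mean inhibition of all tested compounds plus one SD, cut at about 70% in these data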;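 further: 0% = DMSO in NR2E3 cells and 100% = DMSO in cells lacking NR2E3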
VP16 counter: GAL4-VP16 reporter modulators, confirmation, counter-screen for NR2E3 agonist project, cell-based, luminescence, CHO-S, high throughput; AID 624379, 2012; 29% of 2,300 active; inhibition, % at 3.98 µM; shares compounds with NR2E3 ag-1; CHO-S GAL4-VP16 luciferase reporter;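 active means mean inhibition above a cutoff equal to the average over all tested compounds plus one standard deviation, cut at about 70% in these data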;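 further: luciferase from a UAS reporter driven by GAL4-VP16 transactivation; 0% = DMSO with VP16-transfected cells and 100% = DMSO with cells lacking VP16; higher means less reporter light so more repression of VP16 activity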
Numbers without * were called inactive.

`COc1ccccc1CNS(=O)(=O)c1ccc2c(c1)N(C(C)=O)CC(C)S2` (centres undefined) gave PG9 binder -1, NR2E3 ag-1 22, NR1D1 modulator -1, NR2E3 ag-2 3 and Neddylation inh inactive.
`CC12CCC(O)CC1=CCC1C2CCC2(C)C(c3ccn[nH]3)CCC12` (centres undefined) gave PG9 binder 0, NR2E3 ag-1 82*, NR1D1 modulator -6, Neddylation inh inactive, NR2E3 ag conf 67 and VP16 counter 58.
Screening NC1=C(Cl)C(=O)c2ccccc2C1=O returned PG9 binder -8, NR2E3 ag-1 1, NR1D1 modulator -13 and Neddylation inh inactive.
For CSCC(=O)N1CCc2ccc(NC(=O)c3ccccc3Cl)cc2C1 the results were PG9 binder -2, NR2E3 ag-1 -53, NR1D1 modulator 1, NR2E3 ag-2 3 and Neddylation inh inactive.
For CCOc1ccc2[nH]c(C)c(CN3CCOCC3)c(=O)c2c1 the results were PG9 binder -1, NR2E3 ag-1 -15, NR1D1 modulator -3, NR2E3 ag-2 -2 and Neddylation inh inactive.
`C[C@H]1/C=C/CC(=O)N[C@@H](c2ccccc2)[C@@H](C)/C=C/CC(=O)N[C@H]1c1ccccc1` gave NR1D1 modulator 7.
Screening CCOC(=O)CNC(=O)c1sc(NC(=O)c2ccccc2)nc1C returned PG9 binder -1, NR2E3 ag-1 49, NR1D1 modulator 2, NR2E3 ag-2 -1, Neddylation inh inactive, NR2E3 ag conf 3 and VP16 counter -21.
Screening CCn1c2ccccc2c2cc(NC(=O)c3cc(OC)cc(OC)c3)ccc21 returned PG9 binder -1, NR2E3 ag-1 51, NR1D1 modulator 5, NR2E3 ag-2 3, Neddylation inh inactive, NR2E3 ag conf -4 and VP16 counter 9.
`Cc1ccc(S(=O)(=O)c2ccc([N+](=O)[O-])o2)cc1` gave PG9 binder -1, NR2E3 ag-1 66, NR1D1 modulator 1, Neddylation inh inactive, NR2E3 ag conf 92* and VP16 counter 13.
`N#Cc1ccc2nc(-c3ccc(CN4CCC(n5cc(-c6ccccc6)[nH]c5=O)CC4)cc3)c(-c3ccccc3)nc2c1` gave PG9 binder 0 and NR1D1 modulator -1.
Screening COC(=O)C1=C(C)N(Cc2ccccc2C(F)(F)F)C(=NCc2ccc3c(c2)OCO3)NC1c1ccccc1 (centres undefined) returned PG9 binder 0 and NR1D1 modulator 1.
Screening CC1CCCC=CC2CC(OC(=O)CN(C)C)CC2C(O)C=CC(=O)O1 (centres undefined) returned PG9 binder 0, NR2E3 ag-1 68, NR1D1 modulator 6, Neddylation inh inactive, NR2E3 ag conf 98* and VP16 counter 67.
COC(=O)[C@]12C[C@H](CC(=O)N3CCCC3)C(=O)N(Cc3ccc(Cl)cc3Cl)C1=C[C@H](C(C)(C)C)O[C@@H]2C was read as NR1D1 modulator 1.
For CC(C)[C@H](NS(=O)(=O)c1ccccc1)C(=O)Nc1ccccc1N1CCOCC1 the results were PG9 binder -2, NR2E3 ag-1 6, NR1D1 modulator -1 and Neddylation inh inactive.
Screening Nc1nc2c(C(=O)N3CCCC3)nnn2c2ccccc12 returned PG9 binder 2 and NR1D1 modulator -7.
COc1ccc2oc(C(=O)N3CCN(S(=O)(=O)c4ccc(F)cc4)CC3)c(C)c2c1 was read as PG9 binder 0, NR2E3 ag-1 -28, NR1D1 modulator 1 and Neddylation inh inactive.
For Cc1cc(N2CCN(c3nc4ccccc4s3)CC2)n2ncnc2n1 the results were PG9 binder 0, NR2E3 ag-1 73*, NR1D1 modulator 4, NR2E3 ag-2 1, Neddylation inh inactive, NR2E3 ag conf 94* and VP16 counter 76*.
Screening Cc1nc(-c2cccs2)sc1C(=O)NN returned PG9 binder 1, NR2E3 ag-1 3, NR1D1 modulator 0, NR2E3 ag-2 -2 and Neddylation inh inactive.
For CNC(=O)c1cc(Oc2ccc(NC(=O)Nc3ccc(Cl)c(C(F)(F)F)c3)cc2)ccn1 the results were PG9 binder 0, NR2E3 ag-1 92*, NR1D1 modulator -3, NR2E3 ag-2 5, Neddylation inh inactive, NR2E3 ag conf 99* and VP16 counter 81*.
Screening O=C(CSc1ncnc2nc[nH]c12)c1ccc(Cl)cc1 returned PG9 binder 3, NR2E3 ag-1 -53, NR1D1 modulator -4, NR2E3 ag-2 2 and Neddylation inh inactive.
`O=C(Cc1ccccc1)NC1CCCCN(Cc2ccc(Cl)cc2)C1=O` (centres undefined) gave NR1D1 modulator -5.
Screening O=C(Nc1cccc([N+](=O)[O-])c1)c1cc2ccccc2cc1O returned PG9 binder -2, NR2E3 ag-1 85*, NR1D1 modulator -2, NR2E3 ag-2 6, Neddylation inh inactive, NR2E3 ag conf 99* and VP16 counter 69.
For Cc1ccccc1CS(=O)(=O)Cc1ccc(C(=O)Nc2ccccc2C)o1 the results were NR1D1 modulator -2.
`COC(=O)c1ccc2nc(NC(=O)C(C)(C)C)sc2c1` gave PG9 binder 0, NR2E3 ag-1 -17, NR1D1 modulator 6, NR2E3 ag-2 2 and Neddylation inh inactive.
Screening CCOC(=O)c1csc(NC(=O)C2CCCN(S(=O)(=O)c3cc(OC)ccc3OC)C2)n1 (centres undefined) returned NR1D1 modulator 0.
For C[C@H](CO)N1C[C@H](C)[C@@H](CN(C)Cc2ccccc2)Oc2c(NS(=O)(=O)c3ccccc3)cccc2C1=O the results were PG9 binder -2, NR2E3 ag-1 -23, NR1D1 modulator -4 and Neddylation inh inactive.
